Measurements from ChEMBL document CHEMBL5260851, “Iodinated Choline Transport-Targeted Tracers” (J Med Chem, 2020).
pIC50: −log10 of the molar value.

Legend:
[1] = Cytotoxicity against human BJ cells; format: toxicity, cell-based
[2] = Displacement of [3H]-choline from choline transporter in human PC-3 cells preincubated with [3H]-choline for 15 mins followed by compound addition and measured after 60 mins; format: cell-based
[3] = Cytotoxicity against human MRC5 cells; format: toxicity, cell-based
[4] = Displacement of [3H]-choline from choline transporter in human U-87 MG cells preincubated with [3H]-choline for 15 mins followed by compound addition and measured after 60 mins; format: cell-based
Method in brief: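 PC-3 cells were grown in F12 Ham with 10% FBS, 0.25% bicarbonate and pen/strep; U-87 MG cells in DMEM with 10% FBS, 0.1 mM NEAA and 1.0 mM pyruvate; both at 37 °C, 5% CO2, used at 70–90% confluence. [3H]choline was added in Tris uptake buffer (pH 7.4), then compound in triplicate over 10 concentrations; readout was radioactivity per g of protein (BCA), with IC50 from a sigmoidal fit.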

[5] = Stability in human plasma assessed as parent compound remaining at 2 uM after 2 hrs by RF-MS analysis; format: ADME, cell-free; details: read-out: Stability
Method in brief: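 Compound at 2 μM final (DMSO ≤0.1%) incubated in human plasma at 37 °C, sampled at 0, 15, 30, 60 and 120 min. Quenched with ACN–methanol (2:1) and measured by RapidFire-MS/MS (ESI+, MRM). The value is the percent of parent remaining.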

[6] = Stability in human liver microsomes assessed as parent compound remaining at 2 uM after 60 mins in presence of NADPH generating system by RF-MS analysis; format: ADME, Microsome; details: read-out: Stability
Method in brief: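 Compound at 2 μM with human liver microsomes (0.5 mg·mL⁻¹) and an NADPH-generating system (NADP⁺, isocitrate dehydrogenase, isocitric acid, MgSO4) in 0.1 M phosphate buffer at 37 °C. Samples taken at 0, 15, 30 and 60 min, quenched with ACN–methanol (2:1), freeze-dried, and analysed by RapidFire-MS against an internal standard.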

| Structure (SMILES) | pIC50 [1] | pIC50 [2] | pIC50 [3] | pIC50 [4] | remaining at 2 h, 2 µM [5] [%] | remaining at 1 h, 2 µM [6] [%] |
| --- | --- | --- | --- | --- | --- | --- |
| C[N+](C)(CCO)CCOc1cccc(I)c1 | < 4.30 | 4.66 | < 4.30 |  |  |  |
| C[N+](C)(CCCCO)CCc1ccc(I)s1 | < 4.30 | 4.52 | < 4.30 |  |  |  |
| C[N+](C)(CCO)Cc1cccc(I)c1 | < 4.30 | 3.88 | < 4.30 | 4.60 |  |  |
| OCC[N+]1(CCc2ccc(I)s2)CCCC1 | < 4.30 | 5.00 | < 4.30 |  | 86 | 86 |
| OCC[N+]1(CCCCOc2ccccc2I)CCCC1 | < 4.30 | 5.29 | < 4.30 |  | 91 | 70 |
| COc1ccc(CC[N+](C)(C)CCO)cc1I | < 4.30 | 4.62 | < 4.30 |  |  |  |
| OCC[N+]1(Cc2cccc(I)c2)CCCC1 | < 4.30 | 4.55 | < 4.30 | 5.06 | 66 | 90 |
| OC1C[N+]2(Cc3ccccc3I)CCC1CC2 (stereo not given) | < 4.30 | 3.80 | < 4.30 |  |  |  |
| C[N+](C)(C)CCO [CHOLINE] |  | 5.33 |  |  |  |  |
| OCC[N+]1(Cc2ccc(I)cc2)CCCC1 [listing 1 of 2 here] | < 4.30 | 4.96 | < 4.30 | 5.48 | 81 | 74 |
| C[N+](C)(CCO)CCc1ccc(I)cc1 | < 4.30 | 5.07 | < 4.30 |  |  |  |
| COc1ccc(CC[N+]23CCC(CC2)C(O)C3)cc1I (stereo not given) | < 4.30 | 3.94 | < 4.30 |  |  |  |
| CCCCCCOc1ccc(CCC[N+](C)(C)CCO)cc1I |  | 6.39 |  | 5.68 | 60 | 93 |
| C[N+](C)(CCO)Cc1ccc(I)cc1 | < 4.30 | 3.89 | < 4.30 | 3.89 |  |  |
| OCC[N+]1(CCOc2cccc(I)c2)CCCC1 | < 4.30 | 4.82 | < 4.30 |  |  |  |
| Cc1ccc(OCCCC[N+](C)(C)CCO)c(I)n1 | < 4.30 | 4.74 | < 4.30 |  |  |  |
| OCC[N+]1(Cc2ccccc2I)CCCCC1 | < 4.30 | 3.66 | < 4.30 |  |  |  |
| C[N+](C)(CCO)CCOc1ccccc1I | < 4.30 | 4.60 | < 4.30 |  |  |  |
| C[N+](C)(CCO)Cc1ccccc1I | < 4.30 | 3.67 | < 4.30 |  |  |  |
| COc1ccc(CCC[N+](C)(C)CCO)cc1I | < 4.30 | 4.47 | < 4.30 |  |  |  |
| C[N+](C)(CCCO)CCc1ccc(I)s1 | < 4.30 | 5.96 | < 4.30 |  |  |  |
| OCC[N+]1(CCc2ccc(I)cc2)CCCC1 | < 4.30 | 4.72 | < 4.30 | 4.54 | 98 | 96 |
| OCC[N+]1(CCCCCCOc2cccc(I)c2)CCCC1 | < 4.30 | 6.04 | < 4.30 |  | 91 | 79 |
| C[N+](C)(CCO)CCCC#CI | < 4.30 | 5.52 | < 4.30 |  | 89 | 95 |
| OCC[N+]1(Cc2ccccc2I)CCOCC1 | < 4.30 | 4.37 | < 4.30 |  |  |  |

| Structure (SMILES) | pIC50 [1] | pIC50 [2] | pIC50 [3] | pIC50 [4] | remaining at 2 h, 2 µM [5] [%] | remaining at 1 h, 2 µM [6] [%] |
| --- | --- | --- | --- | --- | --- | --- |
| C[N+](C)(CF)CCO |  | 4.70 |  |  |  |  |
| C[N+](C)(CCO)CCCCOc1ccccc1I | < 4.30 | 4.96 | < 4.30 |  | 91 | 54 |
| C[N+](C)(CCO)CCCCCCOc1cccnc1I | < 4.30 | 5.85 | < 4.30 |  | 86 | 86 |
| C[N+](C)(CCO)CCc1ccc(I)s1 | < 4.30 | 6.35 | < 4.30 |  | 89 | 86 |
| OCC[N+]1(CCOc2ccc(I)cc2)CCCC1 | < 4.30 | 4.74 | < 4.30 |  |  |  |
| C[N+]1(Cc2ccccc2I)CCCC(O)C1 (stereo not given) | < 4.30 | 3.71 | < 4.30 |  |  |  |
| C[N+]1(C)CCOC(O)(c2ccc(-c3ccc(C4(O)C[N+](C)(C)CCO4)cc3)cc2)C1 (stereo not given) |  | 4.44 |  |  |  |  |
| CC[N+](CC)(CCO)Cc1ccc(I)cc1 | < 4.30 | 4.11 | < 4.30 | 4.11 |  |  |
| OCCN1CC[N+](CCO)(Cc2ccccc2I)CC1 | < 4.30 | 3.04 | < 4.30 |  |  |  |
| C[N+](C)(CCO)CCCCCCOc1cccc(I)c1 | < 4.30 | 7.36 | < 4.30 |  | 83 | 85 |
| OCC[N+]1(CCCCC#CI)CCCC1 | < 4.30 | 4.74 | < 4.30 |  |  |  |
| OC1C[N+]2(CCc3ccc(I)cc3)CCC1CC2 (stereo not given) | < 4.30 | 4.12 | < 4.30 |  |  |  |
| OCC[N+]1(CCOc2ccccc2I)CCCC1 | < 4.30 | 5.33 | < 4.30 |  | 81 | 78 |
| C[N+](C)(CCO)CCCCC#CI | < 4.30 | 4.44 | < 4.30 |  |  |  |
| C[N+](C)(CCO)CCCCOc1ccc(-c2ccccc2)cc1I |  | 5.89 |  |  | 90 | 89 |
| C[N+]1(CCc2ccc(I)cc2)CCCC(O)C1 (stereo not given) | < 4.30 | 3.97 | < 4.30 |  |  |  |
| C[N+](C)(CCO)CCCCCCOc1ccc(I)c([N+](=O)[O-])c1 | < 4.30 | 6.85 | < 4.30 |  | 89 | 92 |
| C[N+](C)(CCO)CCOc1ccc(I)cc1 | < 4.30 | 4.64 | < 4.30 |  |  |  |
| CCCCCCCCCCOc1ccc(CCC[N+](C)(C)CCO)cc1I |  | 5.68 |  | 5.77 | 85 | 82 |
| C[N+](C)(CCO)CCc1cccc(I)c1 | < 4.30 | 5.92 | < 4.30 | 6.11 | 80 | 100 |
| COc1c(I)cc(CC[N+](C)(C)CCO)cc1I | < 4.30 | 4.28 | < 4.30 |  |  |  |
| CC[N+](CC)(CCO)Cc1ccccc1I | < 4.30 | 5.09 | < 4.30 | 5.37 | 85 | 100 |
| OCC[N+]1(Cc2ccc(I)cc2)CCCC1 [listing 2 of 2 here] |  | 4.80 |  | 4.64 |  |  |
| OCC[N+]1(Cc2ccc(I)cc2)CCOCC1 | < 4.30 | 3.56 | < 4.30 |  |  |  |
